Screens as filed in PubChem.
Compounds with a hit are over-represented: about 1% of the library has one in this group of screens.
hK5 inh – human KLK5 protease inhibitors, primary screen, biochemical, 1536-well | Kallikrein-5 (Homo sapiens), Q9Y337 | recombinant hK5, fluorogenic AMC substrate cleavage | inhibition, % at 5 µM | 210,000 compounds, 0.59% hits;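 active = inhibition of 40% or more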
Thrombin inh – human alpha-thrombin inhibitors, primary screen, counter-screen for coagulation protease inhibitor project, biochemical, 1536-well, fluorogenic AMC substrate | Boc-VPR-AMC fluorogenic substrate cleavage | inhibition, % at 5 µM | 220,000 compounds, 0.26% hits;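 active = inhibition at or above 40%; inactive = inhibition below 40%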
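System: Human alpha-thrombin protein | Medium: pH 7.5 Tris (50 mM) with NaCl 150 mM, Tween 20 0.05% | Times: Enzyme reaction carried out at room temperature | Detection: AMC fluorescence, 355/460 nm | Evaluation: Percent inhibition scaled between no-compound controls and no-enzyme blanks | Benchmarks: Enzyme without compound as high, wells lacking enzyme as low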
FXIIa inh 1536 – human FXIIa protease inhibitors, primary screen, biochemical, 1536-well; Coagulation factor XII (Homo sapiens), P00748; purified FXIIa, Boc-QGR-AMC fluorogenic substrate, 2 h; inhibition, % at 5 µM; 220,000 compounds, 0.3% hits; AID 800, 2007; in the data active = inhibition above about 40%
FXIa inh 1536 – human FXIa protease inhibitors, primary screen, biochemical, 1536-well; inhibition, % at 5 µM; 220,000 compounds, 0.14% hits; purified FXIa, Boc-Glu-Ala-Arg-AMC fluorogenic substrate; Coagulation factor XI (Homo sapiens), P03951;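 active = inhibition of at least 40%; inactive = inhibition below 40%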;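 also: fluorescence of freed AMC excited at 355 nm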
Target sequence (P03951 19-387 limits assumed): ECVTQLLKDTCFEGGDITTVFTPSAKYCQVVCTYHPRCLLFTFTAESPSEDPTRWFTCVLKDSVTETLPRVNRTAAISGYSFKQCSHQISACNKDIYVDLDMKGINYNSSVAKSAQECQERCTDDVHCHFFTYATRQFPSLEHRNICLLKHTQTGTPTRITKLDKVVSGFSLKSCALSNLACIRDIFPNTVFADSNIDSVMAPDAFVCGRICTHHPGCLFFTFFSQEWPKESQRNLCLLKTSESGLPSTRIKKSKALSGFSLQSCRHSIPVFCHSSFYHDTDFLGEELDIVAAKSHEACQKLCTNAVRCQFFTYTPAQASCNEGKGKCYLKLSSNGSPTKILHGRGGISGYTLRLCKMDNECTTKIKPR
Target sequence (P03951 388-625 limits assumed): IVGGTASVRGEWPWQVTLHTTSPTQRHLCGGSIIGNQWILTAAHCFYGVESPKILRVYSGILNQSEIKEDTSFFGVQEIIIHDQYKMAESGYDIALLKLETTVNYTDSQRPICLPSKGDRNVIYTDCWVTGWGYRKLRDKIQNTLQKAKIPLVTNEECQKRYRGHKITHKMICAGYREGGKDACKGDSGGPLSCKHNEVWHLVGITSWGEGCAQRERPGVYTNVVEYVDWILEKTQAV
Each line names hits and unclear results; the compound was inactive in the other large screens.

CC(C)(C)C(=O)Nc1ccc(C(=O)N/N=C/c2ccccc2OC(=O)c2ccc(Cl)cc2)cc1	none
Cc1nn(CCc2nn[nH]n2)c2nc(-c3ccc(Br)cc3)cc(C(F)(F)F)c12	FXIIa inh 1536 41
CC1(C)CC(=O)c2c(O)cc(OCc3ccc([N+](=O)[O-])cc3)cc2O1	none
O=C(NCCNC(=O)c1cc(OCC(F)(F)F)ccc1OCC(F)(F)F)Nc1ccc(OC(F)(F)F)cc1	hK5 inh 49
O=C(c1nc2nc(-c3ccccc3)cc(C(F)(F)F)n2n1)N1CCCCC1	hK5 inh 64
O=C(NNC1=NCCCCC1)Nc1cccc(Cl)c1	Thrombin inh 40, FXIIa inh 1536 42, FXIa inh 1536 47
O=C(CN1CCN(Cc2ccccc2)CC1)N/N=C/c1cccnc1	none
CCOC(=O)CSc1nnc(-c2ccccc2)o1	FXIa inh 1536 44
Cc1cc(S(=O)(=O)n2ccnc2)c(Cl)cc1Cl	none
Cc1ccsc1C(=O)NCCC(c1ccccc1)c1ccccc1	FXIIa inh 1536 48
CC(C)c1cccc(OCCCCN(C)C)c1	none
O=C1SCCC1NC(=O)C(c1ccccc1)c1ccccc1 (stereo not given)	hK5 inh 94, FXIIa inh 1536 40, FXIa inh 1536 60
COc1ccc(N2C(=O)[C@@H]3[C@H](C2=O)[C@H]2c4ccccc4C=CN2[C@@H]3C(=O)Nc2ccccc2)cc1	Thrombin inh 61, FXIIa inh 1536 45
O=c1c2c3c(sc2n(CCN2CCOCC2)c(=O)n1Cc1ccco1)CCCCC3	none
O=C(Nc1ccc(F)cc1)Nc1cc(OCC(F)(F)F)cc(OCC(F)(F)F)c1	FXIIa inh 1536 55
O=C(Nc1cccc(-c2nnn(CC(=O)N3CCc4ccccc4C3)n2)c1)C1CCC1	none
O=C(c1cccc(Cl)c1)N1CCN(Cc2ccccc2F)CC1	hK5 inh 94
N/C(=N\c1nc2ccccc2o1)NC(=O)c1ccccc1NC(=O)c1ccccc1	Thrombin inh 52
COC(=O)c1sc(N2C(=O)C(O)=C(C(=O)c3ccc(C)o3)C2c2ccc(F)cc2)nc1C (stereo not given)	hK5 inh 51
Cc1ccc(-c2c[n+](CC(=O)Nc3nc(-c4ccccc4)cs3)c3n2CCC3)cc1	none
COc1ccc(C2CC(c3ccccc3)=NN2C(=O)COC(=O)c2nc3nc(C)cc(C)n3n2)cc1 (stereo not given)	none
Cc1occc(=O)c1OC(=O)Nc1ccc(Cl)c(Cl)c1	hK5 inh 47
CN1CCN(CCCNC(=O)C2CC(=O)N(C3CCCCC3)C2)CC1 (stereo not given)	none
CCc1cccc(CC)c1N(COC)C(=O)Cn1c(CO)nc2ccccc21	FXIIa inh 1536 43
Cc1ccc(C(=O)N/N=C/c2ccc(-c3cccc(C(F)(F)F)c3)o2)cn1	none
CN(C)c1ccc(/C=N/NC(=O)CCCCCNC(=O)c2ccccc2)cc1	hK5 inh 80
Cc1ccc(C(=O)OCC(=O)NC(=O)c2cccn2C)cc1	none
O=C(NCCN1CCc2ccccc2C1)C1CC(=O)N(C2CCCC2)C1 (stereo not given)	FXIIa inh 1536 73
COCCNC(=O)c1ccc(NS(=O)(=O)c2cc(C)ccc2C)cc1	hK5 inh 42
Cc1cc(C)c(C#N)c(SCC(=O)c2ccccc2)n1	none
O=C(COc1ccc(Cl)cc1Cl)N1CCN(c2ccccn2)CC1	none
O=C(OCC(=O)c1ccc(Cl)s1)c1ccc2ccccc2n1	FXIIa inh 1536 43
COc1ccc(C(=O)Oc2c(C)occc2=O)cc1OC	none
Fc1cccc(Oc2nc3ccccc3n3cccc23)c1	none
CCNc1ccc(C(=O)OC(C(=O)NC(N)=O)C(C)C)cc1[N+](=O)[O-] (stereo not given)	hK5 inh 54
O=C(CN1CCN(Cc2ccccc2Cl)CC1)N/N=C/C=C/c1ccccc1[N+](=O)[O-]	none
CC(C)(C)OC(=O)C(Cl)(C(=O)OC(C)(C)C)c1ccc2nnnn2n1	none
Cc1occc1-c1nnc(SCC(=O)Nc2ccccc2)n1CCc1ccccc1	none
CCCn1[nH]cc(SC)c(=O)c1=O	hK5 inh 122
Cc1ccc(C)c2[nH]c(=O)c(CN(Cc3nnnn3C3CCCCC3)CC3CCCO3)cc12 (stereo not given)	FXIIa inh 1536 41
CCOC(=O)c1c(C)n(C)c2ccc(OC(=O)c3ccc(N4C(=O)CCC4=O)cc3)cc12	none
O=C(Nc1nc(-c2ccncc2)cs1)c1ccc(F)cc1	none
CNC(=O)CSc1nc2nc(C)cc(C)n2n1	none
Cc1ccccc1-n1c(SCc2c(C)noc2C)nnc1-c1cccnc1	hK5 inh 52
CS(=O)(=O)c1ccc2nc(NC(=O)c3ccc(NS(=O)(=O)c4cccc([N+](=O)[O-])c4)cc3)sc2c1	Thrombin inh 53
CCOC(=O)c1cccc(NC(=O)CSc2nnc(-c3ccoc3C)n2CCOC)c1	FXIIa inh 1536 48
CCC1=NN(C(=O)Cc2ccc([N+](=O)[O-])cc2)C(O)(C(F)(F)F)C1 (stereo not given)	FXIIa inh 1536 56
CCN(C(=O)COC(=O)/C=C/c1c(C)nn(-c2ccccc2)c1C)C1CCS(=O)(=O)C1 (stereo not given)	FXIa inh 1536 43
CC(C)c1ccc(NC(=O)c2ccc(Br)o2)cc1	FXIIa inh 1536 50
Cc1cc(C)c(C#N)c(SCc2ccc([N+](=O)[O-])cc2)n1	FXIIa inh 1536 41
N#Cc1nc(COc2ccc(Br)cc2)oc1NCCN1CCOCC1	hK5 inh 45
Cn1c(SCC(=O)c2ccccc2)nnc1-c1cccc(N)c1	hK5 inh 60, FXIIa inh 1536 106
Cc1cnc(C(=O)Nc2nnc(C(C)C)s2)cn1	none
COc1cc(NC(=O)COC(=O)Cc2ccc(-c3ccccc3)cc2)cc(OC)c1	none
Cn1c(=O)cc(OCC(=O)NC2CCCCC2)c2ccccc21	none
Cc1ccc(NC(=O)NCCN2C(=O)C3C4C=CC(C4)C3C2=O)cc1 (stereo not given)	none
O=[N+]([O-])c1ccc(-c2nc(C(Cl)Cl)c3ccccc3n2)cc1	none
O=C(NNc1c(Cl)cc(Cl)cc1Cl)c1n[nH]c(=O)c2ccccc12	FXIIa inh 1536 74
O=Cc1ccccc1Oc1ccccc1	none
O=C(C[n+]1cc(-c2ccccc2)n2c1CCC2)Nc1nc(-c2ccccc2)cs1	hK5 inh 42, FXIIa inh 1536 41
CC(=O)NC(c1ccc(F)cc1)c1cccnc1 (stereo not given)	hK5 inh 49
CC(C)(C)C(=O)Nc1ccc(C(=O)N/N=C/c2ccccc2OC(=O)c2ccccc2)cc1	FXIa inh 1536 60
O=C(CCC1CCCN(c2ncccn2)C1)N1CCN(c2ccccn2)CC1 (stereo not given)	none
CC(NC(=O)c1cnc2n(c1=O)CCS2)c1ccccc1 (stereo not given)	hK5 inh 41
CN(C)CCCNC(=O)C(=O)NCC1CCCO1 (stereo not given)	none
CCN(CC)CCCN(Cc1cc2cc3c(cc2[nH]c1=O)OCO3)C(=S)Nc1ccccc1OC	hK5 inh 52, Thrombin inh 45
CCCCc1nnc(NC(=O)COc2ccc3c(C)cc(=O)oc3c2)s1	hK5 inh 112
